Measured values from ChEMBL document CHEMBL4715779, “In vivo effective dibenzo[b,d]furan-1-yl-thiazoles as novel PDE-4 inhibitors” (Bioorg Med Chem, 2016).

Assays:
[1] = target: T1, 3',5'-cyclic-AMP phosphodiesterase 4B (Homo sapiens, UniProt Q07343); test: Inhibition of human PDE4B using [3H]cAMP as substrate incubated for 5 mins followed by substrate addition and measured after 10 mins by scintillation proximity assay
How it was run: (§1)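 Purified human PDE-4B2 in 50 mM Tris pH 7.4, 8.3 mM Mg2+, 1% DMSO final, enzyme converting 10–20% of substrate; 5 min pre-incubation at 37 °C, then 0.5 µM cAMP with ~50,000 cpm [3H]-cAMP for 10 min; stopped with yttrium silicate SPA beads containing 18 mM ZnSO4, read after >30 min settling. Background = no enzyme; IC50 from 8–10-point 4-parameter fit.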

Mus musculus [2] = test: Antiinflammatory activity in Swiss albino mouse model of LPS-induced sepsis assessed as reduction in TNFalpha production at 10 mg/kg, po administered 30 mins before LPS stimulation and measured after 90 min by ELISA relative to control; format: functional; conditions: 2 h, time 120 min
How it was run: (§2)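 Female Swiss albino mice fasted 20 h with water, dosed orally in 0.5% Tween 80/0.25% CMC sodium; vehicle-only controls. 500 µg E. coli LPS (B4) in PBS i.p. 30 min later; retro-orbital bleed 90 min post-LPS, blood held overnight at 4 °C, serum TNF-α by mouse ELISA; % inhibition.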

[3] = target: T1, 3',5'-cyclic-AMP phosphodiesterase 4B; test: Inhibition of human PDE4B using [3H]cAMP as substrate at 100 nM incubated for 5 mins followed by substrate addition and measured after 10 mins by scintillation proximity assay relative to control; conditions: time 15.0 min; how it was run: as §1
[4] = target: T1, 3',5'-cyclic-AMP phosphodiesterase 4B; test: Inhibition of human PDE4B using [3H]CAMP as substrate at 1000 nM incubated for 5 mins followed by substrate addition and measured after 10 mins by scintillation proximity assay relative to control; conditions: time 15.0 min; how it was run: as §1
[5] = Inhibition of PDE-4 in human PBMC assessed as LPS-induced TNFalpha production incubated for 15 mins followed by LPS stimulation and measured after 18 hrs by ELISA relative to control
How it was run: (§3)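 PBMC isolated from healthy volunteers' blood in cell preparation tubes, suspended in RPMI; 0.5 million cells/well pre-incubated with compound 15 min at 37 °C, then stimulated with E. coli LPS (B4) 1 µg/mL for 18 h at 37 °C, 5% CO2; medium TNF-α measured by ELISA.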

PBMC [6] = test: Inhibition of PDE-4 in human PBMC assessed as LPS-induced TNFalpha production at 1000 nM incubated for 15 mins followed by LPS stimulation and measured after 18 hrs by ELISA relative to control; conditions: time 1095.0 min; how it was run: as §3
Rattus norvegicus [7] = test: Antiinflammatory activity in Sprague-Dawley rat model of LPS-induced COPD and asthma assessed as reduction in neutrophil influx in BALF at 10 mg/kg, po administered 30 mins before LPS stimulation and measured after 6 hrs relative to control; format: functional; conditions: time 6.5 hrs
PBMC [8] = test: Inhibition of PDE-4 in human PBMC assessed as LPS-induced TNFalpha production at 100 nM incubated for 15 mins followed by LPS stimulation and measured after 18 hrs by ELISA relative to control; conditions: time 1095.0 min; how it was run: as §3
Rattus norvegicus [9] = test: Antiinflammatory activity in Sprague-Dawley rat model of LPS-induced COPD and asthma assessed as reduction in neutrophil influx in BALF at 5 mg/kg, po administered 30 mins before LPS stimulation and measured after 6 hrs relative to control; format: functional; conditions: time 6.5 hrs
Mus musculus [10] = test: Antiinflammatory activity in Swiss albino mouse model of LPS-induced sepsis assessed as reduction in TNFalpha production at 1 mg/kg, po administered 30 mins before LPS stimulation and measured after 90 min by ELISA relative to control; format: functional; conditions: 2 h, time 120 min; how it was run: as §2
Mus musculus [11] = test: Antiinflammatory activity in Swiss albino mouse model of LPS-induced sepsis assessed as reduction in TNFalpha production at 3 mg/kg, po administered 30 mins before LPS stimulation and measured after 90 min by ELISA relative to control; format: functional; conditions: 2 h, time 120 min; how it was run: as §2
Rattus norvegicus [12] = test: Antiinflammatory activity in Sprague-Dawley rat model of LPS-induced COPD and asthma assessed as reduction in total cell count in BALF at 10 mg/kg, po administered 30 mins before LPS stimulation and measured after 6 hrs relative to control; format: functional; conditions: time 6.5 hrs

T1 sequence (Q07343 whole entry): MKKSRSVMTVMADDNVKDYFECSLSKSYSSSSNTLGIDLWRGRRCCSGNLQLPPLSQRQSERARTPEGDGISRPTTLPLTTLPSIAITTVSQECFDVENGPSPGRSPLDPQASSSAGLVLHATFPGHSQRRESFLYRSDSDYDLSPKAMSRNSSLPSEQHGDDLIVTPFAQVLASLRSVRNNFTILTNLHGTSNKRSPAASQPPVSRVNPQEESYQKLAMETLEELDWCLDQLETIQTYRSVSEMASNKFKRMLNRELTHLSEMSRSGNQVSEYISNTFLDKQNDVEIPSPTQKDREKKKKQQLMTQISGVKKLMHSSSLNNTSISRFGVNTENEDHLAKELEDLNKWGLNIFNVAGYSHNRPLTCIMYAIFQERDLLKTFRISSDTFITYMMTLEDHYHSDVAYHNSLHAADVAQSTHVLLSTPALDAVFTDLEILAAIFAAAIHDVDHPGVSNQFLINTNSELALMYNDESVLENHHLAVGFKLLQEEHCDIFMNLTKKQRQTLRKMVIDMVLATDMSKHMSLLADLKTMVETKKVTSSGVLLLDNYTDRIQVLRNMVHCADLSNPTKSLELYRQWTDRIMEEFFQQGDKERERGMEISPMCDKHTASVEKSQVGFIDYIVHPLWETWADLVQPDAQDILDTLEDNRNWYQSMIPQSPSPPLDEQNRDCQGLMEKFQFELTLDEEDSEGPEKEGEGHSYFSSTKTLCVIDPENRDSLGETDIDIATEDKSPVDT

inhibition [3]	inhibition [4]	SMILES	inhibition (PBMC [6])	inhibition (PBMC [8])	other results
70.3%	92%	COc1ccc(-c2nc(C(=O)Nc3c(Cl)cncc3Cl)cs2)c2c1oc1ccccc12	34.2%	–	IC50 [1]: 48.4 nM; inhibition in vivo at 10 mg/kg (Mus musculus [2]): 37.8%; IC50 [5]: 1750 nM
69%	–	CC(=O)Nc1ccc2oc3c(OC(F)F)ccc(-c4nc(C(=O)NC5CCC(O)CC5)cs4)c3c2c1 (configuration not stated)	91.9%	83.4%	inhibition in vivo at 10 mg/kg (Rattus norvegicus [7]): 51.2%; IC50 [1]: 40.4 nM; inhibition in vivo at 5 mg/kg (Rattus norvegicus [9]): 35.7%; IC50 [5]: 39.6 nM
27.4%	–	O=C(c1csc(-c2ccc(OC(F)F)c3oc4ccc(C(F)(F)F)cc4c23)n1)N1CCC(O)CC1	–	14%	–
15.4%	43.8%	COc1ccc(-c2nc(C(N)=O)cs2)c2c1oc1ccccc12	69.8%	35.5%	IC50 [5]: 386 nM
5.2%	15.8%	COc1ccc(-c2nc(-c3ccc(C#N)cc3)cs2)c2c1oc1ccccc12	–	–	–
35.7%	–	CONC(=O)c1csc(-c2ccc(OC(F)F)c3oc4ccccc4c23)n1	–	8.5%	inhibition in vivo at 10 mg/kg (Mus musculus [2]): 40.7%
39.6%	–	COc1ccc(-c2nc(C(=O)NN3CCOCC3)cs2)c2c1oc1ccccc12	22%	–	–
8.9%	38.5%	COc1ccc(-c2nc(CCC(=O)Nc3c(Cl)cncc3Cl)cs2)c2c1oc1ccccc12	–	–	–
17.6%	24.4%	CCOC(=O)c1csc(-c2ccc(OC)c3oc4ccccc4c23)n1	–	–	–
2.4%	7.4%	COc1ccc(-c2nc(C(=O)Nc3ccccc3)cs2)c2c1oc1ccccc12	–	–	–
43.4%	–	CS(=O)(=O)Nc1ccc2oc3c(OC(F)F)ccc(-c4nc(C(=O)Nc5c(Cl)cncc5Cl)cs4)c3c2c1	–	25.1%	–
18.2%	26.4%	COc1ccc(-c2nc(-c3cccc(C(=O)O)n3)cs2)c2c1oc1ccccc12	–	–	–
11.1%	–	COc1ccc(-c2nc(C(=O)Nc3c(Cl)cncc3Cl)c(C)s2)c2c1oc1ccccc12	9.9%	0.9%	–
71.8%	–	COc1ccc(-c2nc(C(=O)NC3CCC(O)CC3)cs2)c2c1oc1ccccc12 (configuration not stated)	–	63.2%	IC50 [1]: 49.5 nM; inhibition in vivo at 10 mg/kg (Mus musculus [2]): 46.7%; IC50 [5]: 37.7 nM
–	–	CS(=O)(=O)Nc1ccc2oc3c(OC(F)F)ccc(C(=O)Nc4c(Cl)cncc4Cl)c3c2c1 [OGLEMILAST]	–	–	inhibition in vivo at 10 mg/kg (Mus musculus [2]): 72.5%; inhibition in vivo at 1 mg/kg (Mus musculus [10]): 53.9%
1.2%	5.2%	COc1ccc(-c2nc(C(=O)Nc3ccc(Cl)cc3)cs2)c2c1oc1ccccc12	15.8%	2.98%	–
62.6%	–	Cc1sc(-c2ccc(OC(F)F)c3oc4ccc(NS(C)(=O)=O)cc4c23)nc1C(=O)O	–	–	–
42.3%	88.6%	O=C(Nc1c(Cl)cncc1Cl)c1csc(-c2ccc(OC(F)F)c3oc4ccccc4c23)n1	28.3%	14.5%	IC50 [1]: 127 nM; IC50 [5]: 2210 nM

inhibition [3]	inhibition [4]	SMILES	inhibition (PBMC [6])	inhibition (PBMC [8])	other results
51.5%	–	O=C(NC1CCC(O)CC1)c1csc(-c2ccc(OC(F)F)c3oc4ccc(C(F)(F)F)cc4c23)n1 (configuration not stated)	–	17.2%	–
62.6%	–	COc1ccc(-c2nc(C(=O)NC3CCC(O)CC3)c(C)s2)c2c1oc1ccccc12 (configuration not stated)	103%	82.7%	IC50 [1]: 43.8 nM; IC50 [5]: 27.7 nM
32.7%	87.8%	COc1ccc(-c2nc(CC(=O)Nc3c(Cl)cncc3Cl)cs2)c2c1oc1ccccc12	–	–	–
5.8%	15.6%	CCOC(=O)c1cccc(-c2csc(-c3ccc(OC)c4oc5ccccc5c34)n2)n1	–	–	–
36%	80.4%	COc1ccc(-c2nc(C(=O)O)cs2)c2c1oc1ccccc12	–	–	–
67.6%	–	Cc1sc(-c2ccc(OC(F)F)c3oc4ccc(NS(C)(=O)=O)cc4c23)nc1C(=O)NC1CCC(O)CC1 (configuration not stated)	92.8%	61.8%	inhibition in vivo at 10 mg/kg (Rattus norvegicus [7]): 19.3%; IC50 [1]: 24.7 nM; IC50 [5]: 54.4 nM
24.6%	–	CCNC(=O)c1nc(-c2ccc(OC)c3oc4ccccc4c23)sc1C	23.8%	9.9%	–
1.6%	–	COc1ccc(-c2nc(C(=O)NC3CCCC3)c(C)s2)c2c1oc1ccccc12	39.1%	21.9%	–
81.2%	–	CONC(=O)c1nc(-c2ccc(OC(F)F)c3oc4ccc(NS(C)(=O)=O)cc4c23)sc1C	–	35.4%	–
–	–	O=C(Nc1c(Cl)cncc1Cl)c1ccc(OC(F)F)c(OCC2CC2)c1 [ROFLUMILAST]	–	–	inhibition in vivo at 10 mg/kg (Rattus norvegicus [7]): 73.2%; inhibition in vivo at 3 mg/kg (Mus musculus [11]): 59.2%; inhibition in vivo at 10 mg/kg (Rattus norvegicus [12]): 73.2%; IC50 [5]: 4.3 nM
–	–	CCOc1cc([C@@H](CS(C)(=O)=O)N2C(=O)c3cccc(NC(C)=O)c3C2=O)ccc1OC	–	–	IC50 [5]: 77 nM
19.4%	41.5%	COc1ccc(-c2csc(-c3ccc(OC)c4oc5ccccc5c34)n2)cc1	–	–	–
67%	–	CS(=O)(=O)Nc1ccc2oc3c(OC(F)F)ccc(-c4nc(C(=O)NC5CCC(O)CC5)cs4)c3c2c1 (configuration not stated)	97.8%	78.6%	IC50 [1]: 31.4 nM; IC50 [5]: 18.4 nM
21.9%	52.9%	COc1ccc(-c2nc(C(=O)N3CCN(c4ccccn4)CC3)cs2)c2c1oc1ccccc12	–	–	–
59.3%	–	O=C(O)c1csc(-c2ccc(OC(F)F)c3oc4ccc(C(F)(F)F)cc4c23)n1	–	4.2%	–
25.8%	59.3%	COc1ccc(-c2nc(C(=O)N3CCN(c4ncccn4)CC3)cs2)c2c1oc1ccccc12	–	–	–
56.5%	–	CC(=O)Nc1ccc2oc3c(OC(F)F)ccc(-c4nc(C(=O)O)cs4)c3c2c1	–	15.5%	–
–	–	O=C(NCC(F)(F)F)c1csc(-c2ccc(OC(F)F)c3oc4ccccc4c23)n1	31.9%	26.7%	–
